Lmaj promast: reduces viability of Leishmania major promastigotes | resazurin fluorescence viability | inhibition, % at 10 µM | 200,000 tested, 9% active | AID 1063; in the data active means inhibition above about 50%;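 further: promastigotes grown with compound for 44 hours at 28 °C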
T cruzi repl: blocks replication of Trypanosoma cruzi. T. cruzi beta-gal in NIH3T3, luminescence, 90 h. inhibition, % (no concentration beside the values). 300,000 tested, 1.4% active;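 active means mean inhibition across valid replicates above about 55%, limit read from the data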;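 further: signal also drops with host cell toxicity which is not excluded here; 0% = plate median of DMSO wells and 100% = zero luminescence signal; higher percent means less beta-gal luminescence so fewer parasites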
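Assay system: NIH/3T3 fibroblasts plus reporter T. cruzi. Amount: NIH/3T3 cells, 5,000 per well. Buffer or medium: DMEM, 2% fetal bovine serum. Doses: compound pinned at 50 nL/well, DMSO. Schedule: ≥90 h infection period, 3 h prior cell attachment. Signal: luminescent β-galactosidase signal after 60 min lysis. Read-out: parasite load inhibition, %.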
DTT redox prof: compounds producing H2O2 with reducing agent – biochemical, NIH compound library profiling, artefact control for MLSCN library redox annotation, primary screen; DTT-dependent redox cycling H2O2, phenol red/HRP absorbance; 100% = 100 µM peroxide control, 0% = buffer; activation, % at 10 µM; 200,000 tested, 0.03% active;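 active means activation of at least 50% relative to the plate's high and low controls in the primary single-dose screen; inactive means activation below 50%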;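 further: compound incubated with DTT at 0.8 mM final as the reducing agent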
Hep lipid drop: modulators of hepatic lipid droplet formation. AML12 mouse hepatocytes, oleate lipid droplets, BODIPY imaging. inhibition, % at 6.5 µM. 240,000 tested, 0.4% active;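 active means lipid droplet intensity inhibited by at least 50%, with more than 500 cells counted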
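Assay system: AML12 hepatocytes (mouse); Probe or stimulus: oleic acid at 100 µM to induce lipid droplet formation; Dosing: compound at 6.5 µM only; Schedule: compound with oleate, overnight; Detection: fluorescence imaging, 20x objective, two fields per well; Measure: % inhibition of lipid droplet signal.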
MPTP block: permeability transition pore inhibition; 360,000 tested, 1.4% active; isolated mouse mitochondria, Ca2+ swelling absorbance, 30 min; AID 602449; inhibition, % at 10 µM;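 active means inhibition of 50% or more, scaled per plate between neutral and stimulator controls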;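 further: 0% = DMSO wells given calcium and 100% = 1 mM EGTA wells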
* hit, by the source's call. This is one part of a sample in which hits are shown more often than they occur.

How did COc1cc(CC(=O)N2CCN(C(=O)C3CCCO3)CC2)cc(OC)c1OC (centres undefined) do in these assays?
MPTP block: -1.5

How did O=C(NC1CCCCC1)C(c1cccnc1)N(C(=O)CCl)c1ccccc1Cl (centres undefined) do in these assays?
Lmaj promast: 68.1*; T cruzi repl: -9.3; DTT redox prof: -0.2; Hep lipid drop: -29.2; MPTP block: 0.5

What do the screens show for `CCCCCOC(=O)Nc1ccc(S(=O)(=O)Nc2cccc([N+](=O)[O-])c2)cc1`?
Lmaj promast: 61.6*; T cruzi repl: -8.5; DTT redox prof: 5.5; Hep lipid drop: -26.7; MPTP block: 9.9

Results for CCC(CO)Oc1cc(NC(=O)c2ccccc2Cl)c2ncn(C(C)C)c2c1 (centres undefined) ?
MPTP block: -0.7

How did C[n+]1ccc(/C=C/c2c[nH]c3ccc(F)cc23)cc1 do in these assays?
T cruzi repl: inconclusive; Hep lipid drop: 8.4; MPTP block: -1.4

What do the screens show for `CCOC(=O)N/N=C(\c1ccccc1)C(O)c1ccccc1` (centres undefined)?
Lmaj promast: -5.2; T cruzi repl: -0.3; DTT redox prof: -0.1; Hep lipid drop: 4.0; MPTP block: 6.3

How did O=C(c1ccc(S(=O)(=O)N2CCCC2)cc1)N1CCN(Cc2ccc3c(c2)OCO3)CC1 do in these assays?
Lmaj promast: 93.8*; T cruzi repl: 1.1; DTT redox prof: -0.6; Hep lipid drop: 7.4; MPTP block: 6.1

How did COc1ccc(/C=C2\SC(=O)N(CCC(=O)Nc3ccccc3)C2=O)cc1OC do in these assays?
Lmaj promast: 53.2*; T cruzi repl: 0.5; DTT redox prof: 0.6; Hep lipid drop: 3.1; MPTP block: -0.5

What do the screens show for `Cc1nc2nc(SCC(=O)O)nn2c(C)c1Cc1ccccc1Cl`?
Lmaj promast: -3.0; T cruzi repl: 2.3; DTT redox prof: -0.5; Hep lipid drop: 11.5; MPTP block: 0.6

Results for CN(Cc1ccccc1)C(=O)c1oc(=O)c2ccccc2c1-c1ccccc1 ?
Lmaj promast: 55.2*; T cruzi repl: 15.7; DTT redox prof: 0.2; Hep lipid drop: -5.7; MPTP block: 1.8

What do the screens show for `O=C(CCN1CCOCC1)NNC(=S)NC(=O)c1ccc(Br)cc1`?
Lmaj promast: -4.8; T cruzi repl: 8.6; DTT redox prof: 0.8; Hep lipid drop: 0.2; MPTP block: -0.7

Results for CCOC(=O)CC1C(=O)NCCN1S(=O)(=O)c1cccc(C(F)(F)F)c1 (centres undefined) ?
T cruzi repl: -21.1; Hep lipid drop: -2.4; MPTP block: -0.3

What do the screens show for `CCc1ccc(CN2CCC(N3CCC(C(=O)N4CCCC4)CC3)CC2)o1`?
T cruzi repl: 4.0; Hep lipid drop: 15.5; MPTP block: 1.5

How did CC(=O)Nc1ccccc1OCc1cnc(Cl)s1 do in these assays?
Lmaj promast: -0.9; T cruzi repl: -9.7; DTT redox prof: 0.3; Hep lipid drop: 1.4; MPTP block: -0.2

Results for Cc1cccc2c1NC(=O)C2(O)N1CCCC(C)C1 (centres undefined) ?
T cruzi repl: 2.0; Hep lipid drop: -0.2; MPTP block: -1.2

Results for COc1ccc(NC(=S)N2CCNC(=O)C2CC(=O)Nc2cccc(Cl)c2C)cc1 (centres undefined) ?
Lmaj promast: 51.6*; T cruzi repl: -13.2; DTT redox prof: -0.1; Hep lipid drop: -9.2; MPTP block: 1.6

Results for Cc1nc(-c2ccc(NC(=O)c3ccccc3Br)cc2)cs1 ?
Lmaj promast: 71.5*; T cruzi repl: 12.5; DTT redox prof: 0.2; Hep lipid drop: -5.5; MPTP block: -0.9

What do the screens show for `O=C(Nc1nnc(Cc2ccc([N+](=O)[O-])cc2)s1)Nc1ccccc1F`?
Lmaj promast: -8.9; T cruzi repl: -16.4; DTT redox prof: 2.8; Hep lipid drop: 1.2; MPTP block: 10.0

How did COc1cccc(/C=C/C(=O)c2ccc(C)c([N+](=O)[O-])c2)c1 do in these assays?
Lmaj promast: 76.2*; T cruzi repl: 10.2; DTT redox prof: 0.1; Hep lipid drop: -7.4; MPTP block: 0.4

How did CC1CC(C)CN(CCOCCSc2ccc(Cl)cc2)C1 (centres undefined) do in these assays?
Lmaj promast: 90.5*; T cruzi repl: 41.2; DTT redox prof: -0.4; Hep lipid drop: -18.9; MPTP block: 1.7

Results for O=C(c1ccc(Cl)c([N+](=O)[O-])c1)N(c1ccccn1)c1ccccn1 ?
Lmaj promast: 70.3*; T cruzi repl: 5.6; DTT redox prof: 0.0; Hep lipid drop: 9.1; MPTP block: 0.1

What do the screens show for `CCOC(=O)c1ccc(NC(=O)CSCc2ccco2)cc1`?
Lmaj promast: 88.6*; T cruzi repl: 12.8; DTT redox prof: 2.5; Hep lipid drop: 0.3; MPTP block: -1.1

What do the screens show for `COc1ccc(NC(=O)C(CC(C)C)NC(=O)C2CCCCC2)c(OC)c1` (centres undefined)?
Lmaj promast: 24.0; T cruzi repl: 20.5; DTT redox prof: -0.3; Hep lipid drop: 1.7; MPTP block: 0.8

Results for Cc1cc2c(cc1S(=O)(=O)Nc1ccc(F)cc1)n(C)c(=O)c(=O)n2C ?
T cruzi repl: -1.8; Hep lipid drop: 40.3; MPTP block: -1.6

What do the screens show for `CCSc1ncc(/C=N/Nc2ccc(Cl)cc2)n1C`?
Lmaj promast: 78.3*; T cruzi repl: 33.7; DTT redox prof: 3.9; MPTP block: -1.4

Results for COc1cccc(C2=NNC(=NCc3ccccc3)SC2)c1 ?
Lmaj promast: 31.8; T cruzi repl: 12.8; DTT redox prof: -0.1; Hep lipid drop: -24.2; MPTP block: 11.3

Results for CCN(CC)c1ccc(/C=N/NC(=O)CNC(=O)C2COc3ccccc3O2)c(O)c1 (centres undefined) ?
T cruzi repl: 62.7*; Hep lipid drop: 5.6; MPTP block: 1.5

Results for O=C(/C=C/c1ccc(-c2ccccc2)o1)c1ccccc1 ?
Lmaj promast: 45.9; T cruzi repl: 6.0; DTT redox prof: -0.2; Hep lipid drop: -1.1; MPTP block: 2.7

Results for O=C(NCc1ccccc1)N1CCOCC1 ?
T cruzi repl: 5.5; Hep lipid drop: 2.3; MPTP block: 2.1

How did CN(CC(=O)Nc1ccccc1Br)C(=O)c1cc(S(=O)(=O)N(C)C)ccc1N1CCCC1 do in these assays?
T cruzi repl: -2.2; MPTP block: 1.7

What do the screens show for `CSc1cccc(NC(=O)C2(S(=O)(=O)c3ccc(C)cc3)CC2)c1`?
Lmaj promast: 37.9; T cruzi repl: -5.9; DTT redox prof: -0.3; Hep lipid drop: -12.0; MPTP block: 0.3

What do the screens show for `COc1ccc(CN=C2NN=C(c3cccc(OC)c3)CS2)cc1`?
Lmaj promast: 87.5*; T cruzi repl: -4.4; DTT redox prof: -1.9; Hep lipid drop: -0.7; MPTP block: -1.3

Source: PubChem BioAssay (several laboratories)
